We go through 17 molecules from ChEMBL document CHEMBL1156851, “Practical and efficient synthesis of pyrano[3,2-c]pyridone, pyrano[4,3-b]pyran and their hybrids with nucleoside as potential antiviral and antileishmanial agents” (Bioorg Med Chem Lett, 2010).

Series [1] concerns Human betaherpesvirus 5. Briefly: Antiviral activity against Cytomegalovirus AD169 infected in HEL cells assessed as reduction of viral plaque formation. The series is classed as functional, organism-based. To be noted: Human betaherpesvirus 5, AD169, HEL.
Series [2] deals with Human betaherpesvirus 5. Briefly: Antiviral activity against Cytomegalovirus Davis infected in HEL cells assessed as reduction of viral plaque formation. The series is classed as functional, organism-based. To be noted: Human betaherpesvirus 5, Davis.
The subject of another series is Leishmania donovani. Briefly: Antileishmanial activity against Leishmania donovani promastigotes. The series is classed as functional, organism-based.
The test system of series [3] is Human alphaherpesvirus 3. Description: Antiviral activity against thymidine kinase expressing Varicella Zoster Virus OKA infected in HEL cells assessed as reduction of viral plaque formation. The series is classed as functional, organism-based. To be noted: Human alphaherpesvirus 3, OKA.
Series [4] deals with Human alphaherpesvirus 3. Briefly: Antiviral activity against thymidine kinase deficient Varicella zoster virus 07/1 infected in HEL cells assessed as reduction of viral plaque formation. The class given is functional, organism-based. To be noted: Human alphaherpesvirus 3, 07/1, HEL.
Series [5] can be described thus: Cytotoxicity against HEL cells assessed as microscopically detectable alteration of cell morphology. The series is classed as cell-based. To be noted: human. The gist of the method: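 Cells are examined under the microscope after exposure. MCC is the minimum concentration that causes a microscopically detectable change in cell morphology.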
A short description of series [6]: Cytotoxicity against HEL cells assessed as reduction of cell growth. The series is classed as cell-based. The conditions noted are these: human.

Take `CC(=O)OC[C@H]1O[C@@H](n2cc(C(c3c(O)cc(C)n(C)c3=O)c3c(O)cc(C)n(C)c3=O)c(=O)[nH]c2=O)C[C@@H]1OC(C)=O`: the 50% effective concentration (EC50) (as a rule, the concentration needed to bring the measured effect to its halfway point) with Human betaherpesvirus 5 [1] is > 100 µM; in the series on Human betaherpesvirus 5 [2] it was > 100 µM; with Human alphaherpesvirus 3 [3] it was 47.8 µM; with Human alphaherpesvirus 3 [4], > 100 µM. Also, the IC50 – broadly, the concentration at which inhibition is half-maximal – in the series with Leishmania donovani was > 200 µM. Also, the MCC in series [5] was > 100 µM. The CC50 (commonly the concentration that lowers cell viability or growth by half) in series [6] is 20 µM.
On to `CCn1c(C)cc2c(c1=O)C(c1cn([C@H]3C[C@H](O)[C@@H](CO)O3)c(=O)[nH]c1=O)C(C#N)=C(N)O2` (stereo not given in full), for which the EC50 was > 100 µM with Human betaherpesvirus 5 [1], > 100 µM with Human betaherpesvirus 5 [2], 71.2 µM in the series with Human alphaherpesvirus 3 [3] and > 100 µM in the series on Human alphaherpesvirus 3 [4]. Also, the half-maximal inhibitory concentration (IC50) with Leishmania donovani was > 200 µM. The MCC in series [5] was > 100 µM. Also, in series [6], the CC50 is > 100 µM.
Take `CC(=O)OC[C@H]1O[C@@H](n2cc(C(c3c(O)cc(C)oc3=O)c3c(O)cc(C)oc3=O)c(=O)[nH]c2=O)C[C@@H]1OC(C)=O`: the EC50 in the series with Human betaherpesvirus 5 [1] was > 100 µM; in the series on Human betaherpesvirus 5 [2], > 100 µM; in the series on Human alphaherpesvirus 3 [3], 40.2 µM; in the series on Human alphaherpesvirus 3 [4], 48.6 µM. Moreover, in the series with Leishmania donovani, the IC50 was > 200 µM. Further, the MCC in series [5] was > 100 µM. In addition, in series [6], the CC50 was 3.8 µM.
For the molecule `CC(=O)OC[C@H]1O[C@@H](n2cc(C(c3c(O)cc(C)[nH]c3=O)c3c(O)cc(C)[nH]c3=O)c(=O)[nH]c2=O)C[C@@H]1OC(C)=O`, the EC50 with Human betaherpesvirus 5 [1], in the series on Human betaherpesvirus 5 [2], with Human alphaherpesvirus 3 [3] and in the series on Human alphaherpesvirus 3 [4] was > 100 µM each time. Also, in the series on Leishmania donovani, the IC50 is > 200 µM. Further, the MCC in series [5] was > 100 µM. Moreover, in series [6], the CC50 worked out at 36.9 µM.
For `CC(=O)OC[C@H]1O[C@@H](n2cc(C3C(C#N)=C(N)Oc4cc(C)n(C)c(=O)c43)c(=O)[nH]c2=O)C[C@@H]1OC(C)=O` (stereo not given in full), the EC50 in the series with Human betaherpesvirus 5 [1], in the series with Human betaherpesvirus 5 [2], in the series with Human alphaherpesvirus 3 [3] and in the series with Human alphaherpesvirus 3 [4] was > 100 µM throughout. Moreover, the IC50 in the series with Leishmania donovani is > 200 µM. The MCC in series [5] is > 100 µM. Moreover, the CC50 in series [6] is > 100 µM.
`CCn1c(C)cc2c(c1=O)C(c1cn([C@H]3C[C@H](OC(C)=O)[C@@H](COC(C)=O)O3)c(=O)[nH]c1=O)C(C#N)=C(N)O2` (stereo not given in full): the EC50 in the series with Human betaherpesvirus 5 [1], with Human betaherpesvirus 5 [2], in the series on Human alphaherpesvirus 3 [3] and with Human alphaherpesvirus 3 [4] was > 100 µM throughout. Besides, the 50% inhibitory concentration (IC50) with Leishmania donovani was > 200 µM. Further, in series [5], the MCC is > 100 µM. Further, the CC50 in series [6] is > 100 µM.
In the case of `Cc1cc2c(c(=O)n1C)C(c1cn([C@H]3C[C@H](O)[C@@H](CO)O3)c(=O)[nH]c1=O)C(C#N)=C(N)O2` (stereo not given in full), the EC50 was > 100 µM in the series on Human betaherpesvirus 5 [1], > 100 µM with Human betaherpesvirus 5 [2], 74.6 µM with Human alphaherpesvirus 3 [3] and > 100 µM in the series with Human alphaherpesvirus 3 [4]. In addition, in the series with Leishmania donovani, the IC50 was > 200 µM. In series [5], the MCC was > 100 µM. Also, in series [6], the CC50 is > 100 µM.
Regarding `Cc1cc(O)c(C(c2cn([C@H]3C[C@H](O)[C@@H](CO)O3)c(=O)[nH]c2=O)c2c(O)cc(C)oc2=O)c(=O)o1`, the EC50 with Human betaherpesvirus 5 [1] stood at 20 µM; with Human betaherpesvirus 5 [2] it was 20 µM; in the series with Human alphaherpesvirus 3 [3], 0.6 µM; with Human alphaherpesvirus 3 [4] it was 2.62 µM. For the same molecule, the IC50 with Leishmania donovani is > 200 µM. Besides, the MCC in series [5] is > 100 µM. The CC50 in series [6] was determined as 1.8 µM.
As for `Cc1cc2c(c(=O)o1)C(c1cn([C@H]3C[C@H](O)[C@@H](CO)O3)c(=O)[nH]c1=O)C(C#N)=C(N)O2` (stereo not given in full), the EC50 in the series with Human betaherpesvirus 5 [1] was 54.7 µM; in the series on Human betaherpesvirus 5 [2], 54.7 µM; with Human alphaherpesvirus 3 [3] it was 1.8 µM; in the series with Human alphaherpesvirus 3 [4], 5.3 µM. The IC50 in the series on Leishmania donovani was > 200 µM. In addition, the MCC in series [5] was > 100 µM. Further, the CC50 in series [6] was 3.3 µM.
Take `Cc1cc(O)c(C(c2cn([C@H]3C[C@H](O)[C@@H](CO)O3)c(=O)[nH]c2=O)c2c(O)cc(C)[nH]c2=O)c(=O)[nH]1`: the EC50 in the series on Human betaherpesvirus 5 [1] was 44.7 µM; in the series on Human betaherpesvirus 5 [2] it was > 100 µM; with Human alphaherpesvirus 3 [3], 0.32 µM; in the series with Human alphaherpesvirus 3 [4], 1.66 µM. This molecule also had an IC50 in the series with Leishmania donovani of 43.5 µM. Moreover, the MCC in series [5] was > 100 µM. In addition, the half-maximal cytotoxic concentration (CC50) in series [6] was 2.1 µM.
Turning to `CC(=O)OC[C@H]1O[C@@H](n2cc(C3C(C#N)=C(N)Oc4cc(C)[nH]c(=O)c43)c(=O)[nH]c2=O)C[C@@H]1OC(C)=O` (stereo not given in full), the EC50 was > 100 µM in the series on Human betaherpesvirus 5 [1], > 100 µM with Human betaherpesvirus 5 [2], 100 µM in the series on Human alphaherpesvirus 3 [3] and > 100 µM in the series with Human alphaherpesvirus 3 [4]. Further, the IC50 with Leishmania donovani came to 140 µM. Also, the MCC in series [5] is > 100 µM. The CC50 in series [6] was > 100 µM.
As for `CC(=O)OC[C@H]1O[C@@H](n2cc(C3C(C#N)=C(N)Oc4cc(C)oc(=O)c43)c(=O)[nH]c2=O)C[C@@H]1OC(C)=O` (stereo not given in full), the concentration for a half-maximal effect (EC50) in the series with Human betaherpesvirus 5 [1] is > 100 µM; in the series with Human betaherpesvirus 5 [2], > 100 µM; in the series on Human alphaherpesvirus 3 [3], 48.1 µM; with Human alphaherpesvirus 3 [4], > 100 µM. For the same molecule, the IC50 with Leishmania donovani is > 200 µM. For the same molecule, the MCC in series [5] is > 100 µM. The 50% cytotoxic concentration (CC50) in series [6] came to 8.9 µM.
For the molecule `Cc1cc(O)c(C(c2cn([C@H]3C[C@H](O)[C@@H](CO)O3)c(=O)[nH]c2=O)c2c(O)cc(C)n(C)c2=O)c(=O)n1C`, the EC50 in the series on Human betaherpesvirus 5 [1] was 54.7 µM; in the series on Human betaherpesvirus 5 [2], > 100 µM; in the series on Human alphaherpesvirus 3 [3], 2.2 µM; in the series with Human alphaherpesvirus 3 [4], 16.7 µM. The half-inhibitory concentration (IC50) in the series with Leishmania donovani was > 200 µM. Moreover, the MCC in series [5] is > 100 µM. Also, the CC50 in series [6] came out at 7.7 µM.
Regarding `Cc1cc2c(c(=O)[nH]1)C(c1cn([C@H]3C[C@H](O)[C@@H](CO)O3)c(=O)[nH]c1=O)C(C#N)=C(N)O2` (stereo not given in full), the EC50 in the series with Human betaherpesvirus 5 [1] was > 100 µM; in the series with Human betaherpesvirus 5 [2] it was > 100 µM; in the series on Human alphaherpesvirus 3 [3] it was 55.7 µM; in the series on Human alphaherpesvirus 3 [4], > 100 µM. In addition, the midpoint of inhibition in the series with Leishmania donovani, the IC50, lay at 10.6 µM. Moreover, in series [5], the MCC was > 100 µM. In addition, in series [6], the CC50 is > 100 µM.
Take `Nc1nc2c(ncn2COCCO)c(=O)[nH]1` [ACYCLOVIR]: the EC50 in the series with Human alphaherpesvirus 3 [3] came to 0.84 µM. In series [5], the MCC was > 1780 µM. Further, the CC50 in series [6] came out at 1780 µM.
Consider `Nc1ccn(C[C@@H](CO)OCP(=O)(O)O)c(=O)n1` [CIDOFOVIR], for which, in the series on Human betaherpesvirus 5 [2], the EC50 stood at 0.9 µM. For the same molecule, the MCC in series [5] was > 1270 µM. In addition, the CC50 in series [6] is 175 µM.
With `N=C(N)c1ccc(OCCCCCOc2ccc(C(=N)N)cc2)cc1` [PENTAMIDINE], in the series on Leishmania donovani, half-maximal inhibition (IC50) was put at 6.5 µM.
